Reference: ChEMBL document CHEMBL1649324, “In vitro activity of tebipenem, a new oral carbapenem antibiotic, against beta-lactamase-nonproducing, ampicillin-resistant Haemophilus influenzae” (2010)
≈ marks a conversion by molar mass, not a printed value.

Tests used:
Assay type in all cases: functional
Haemophilus influenzae [1] = assay: Antimicrobial activity against gBLNAS Haemophilus influenzae by agar dilution method
Procedure, shortened: (§1)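 Agar dilution on Mueller-Hinton agar with 0.5% yeast extract, 2% defibrinated heat-treated horse blood and 15 μg/ml β-NAD+. Plates were incubated 20 h at 37°C in 5% CO2, and the MIC was read. Clinical pediatric isolates (2005–2008) were assigned to genetic resistance classes by PCR.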

Haemophilus influenzae [2] = assay: Antimicrobial activity against gLow-BLNAR Haemophilus influenzae by agar dilution method; procedure, shortened: as §1
Haemophilus influenzae [3] = assay: Antimicrobial activity against gBLNAR Haemophilus influenzae by agar dilution method
Procedure, shortened: (§2)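 Agar dilution MICs on Mueller-Hinton agar with 0.5% yeast extract, 2% defibrinated heat-treated horse blood and 15 μg/ml β-NAD+. Plates read after 20 h at 37°C in 5% CO2. Paediatric clinical isolates (2005–2008) assigned to genetic β-lactam resistance class by PCR. Values are MIC range, MIC50 and MIC90 per class.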

Haemophilus influenzae [4] = assay: Antimicrobial activity against gBLPAR-TEM1 Haemophilus influenzae by agar dilution method; procedure, shortened: as §2
Haemophilus influenzae [5] = assay: Antimicrobial activity against gBLPACR-1 Haemophilus influenzae by agar dilution method; procedure, shortened: as §1
Haemophilus influenzae [6] = assay: Antimicrobial activity against gBLPACR-2 Haemophilus influenzae by agar dilution method; procedure, shortened: as §2
Haemophilus influenzae [7] = assay: Bactericidal activity against gBLNAR Haemophilus influenzae JPH002 assessed as reduction in bacterial load at MIC after 4 hrs by time-kill analysis
Procedure, shortened: (§3)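 Colonies precultured on chocolate agar were suspended in MH broth to 0.5 McFarland, diluted 10-fold in MH broth with yeast extract, horse blood and β-NAD+, then grown 120 min at 37°C. 500 μl was inoculated into 9.5 ml of the same supplemented broth containing drug at the MIC or 2× MIC, with or without 10% fresh human serum. Tubes were incubated static and viable counts sampled at set intervals.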

Haemophilus influenzae [8] = assay: Bactericidal activity against gBLNAR Haemophilus influenzae JPH002 assessed as reduction in bacterial load at MIC after 6 hrs by time-kill analysis; procedure, shortened: as §3
Haemophilus influenzae [9] = assay: Bactericidal activity against gBLNAR Haemophilus influenzae JPH002 assessed as reduction in bacterial load at MIC after 2 hrs by time-kill analysis in presence of 10% human serum; procedure, shortened: as §3
Haemophilus influenzae [10] = assay: Bactericidal activity against gBLNAR Haemophilus influenzae JPH002 assessed as reduction in bacterial load at MIC after 4 hrs by time-kill analysis in presence of 10% human serum; procedure, shortened: as §3
Haemophilus influenzae [11] = assay: Bactericidal activity against gBLNAR Haemophilus influenzae JPH002 assessed as reduction in bacterial load at MIC after 6 hrs by time-kill analysis in presence of 10% human serum; procedure, shortened: as §3
Haemophilus influenzae [12] = assay: Bactericidal activity against gBLNAR Haemophilus influenzae JPH1306 assessed as reduction in bacterial load at MIC after 4 hrs by time-kill analysis; procedure, shortened: as §3
Haemophilus influenzae [13] = assay: Bactericidal activity against gBLNAR Haemophilus influenzae JPH1306 assessed as reduction in bacterial load at MIC after 6 hrs by time-kill analysis; procedure, shortened: as §3
Haemophilus influenzae [14] = assay: Bactericidal activity against gBLNAR Haemophilus influenzae JPH1306 assessed as reduction in bacterial load at MIC after 2 hrs by time-kill analysis in presence of 10% human serum; procedure, shortened: as §3
Haemophilus influenzae [15] = assay: Bactericidal activity against gBLNAR Haemophilus influenzae JPH1306 assessed as reduction in bacterial load at MIC after 4 hrs by time-kill analysis in presence of 10% human serum; procedure, shortened: as §3
Haemophilus influenzae [16] = assay: Bactericidal activity against gBLNAR Haemophilus influenzae JPH1306 assessed as reduction in bacterial load at MIC after 6 hrs by time-kill analysis in presence of 10% human serum; procedure, shortened: as §3

Compound | MIC50 (Haemophilus influenzae [1]) | MIC90 (Haemophilus influenzae [1]) | MIC50 (Haemophilus influenzae [2]) | MIC90 (Haemophilus influenzae [2]) | MIC50 (Haemophilus influenzae [3]) | MIC90 (Haemophilus influenzae [3]) | MIC (Haemophilus influenzae [4]) | MIC (Haemophilus influenzae [5]) | MIC (Haemophilus influenzae [6]) | MIC (Haemophilus influenzae [2]) | log10cfu (Haemophilus influenzae [7]) | log10cfu (Haemophilus influenzae [8]) | log10cfu (Haemophilus influenzae [9]) | log10cfu (Haemophilus influenzae [10]) | log10cfu (Haemophilus influenzae [11]) | log10cfu (Haemophilus influenzae [12]) | log10cfu (Haemophilus influenzae [13]) | log10cfu (Haemophilus influenzae [14]) | log10cfu (Haemophilus influenzae [15]) | log10cfu (Haemophilus influenzae [16])
CC1(C)S[C@@H]2[C@H](NC(=O)[C@H](N)c3ccc(O)cc3)C(=O)N2[C@H]1C(=O)O [AMOXICILLIN] | 0.5 µg/mL (≈ 1.37 µM) | 0.5 µg/mL (≈ 1.37 µM) | 2 µg/mL (≈ 5.47 µM) | 4 µg/mL (≈ 10.9 µM) | 8 µg/mL (≈ 21.9 µM) | 32 µg/mL (≈ 87.6 µM) | 8 µg/mL (≈ 21.9 µM) | 8 µg/mL (≈ 21.9 µM) | 2 µg/mL (≈ 5.47 µM) |  |  |  |  |  |  |  |  |  |  | 
CC1(C)S[C@@H]2[C@H](NC(=O)[C@H](N)c3ccccc3)C(=O)N2[C@H]1C(=O)O [AMPICILLIN] | 0.25 µg/mL (≈ 0.715 µM) | 0.5 µg/mL (≈ 1.43 µM) | 1 µg/mL (≈ 2.86 µM) | 1 µg/mL (≈ 2.86 µM) | 2 µg/mL (≈ 5.72 µM) | 8 µg/mL (≈ 22.9 µM) | 8 µg/mL (≈ 22.9 µM) | 8 µg/mL (≈ 22.9 µM) | 2 µg/mL (≈ 5.72 µM) |  |  |  |  |  |  |  |  |  |  | 
CC[C@H]1OC(=O)[C@H](C)[C@@H](O[C@H]2C[C@@](C)(OC)[C@@H](O)[C@H](C)O2)[C@H](C)[C@@H](O[C@@H]2O[C@H](C)C[C@H](N(C)C)[C@H]2O)[C@](C)(O)C[C@@H](C)CN(C)[C@H](C)[C@@H](O)[C@]1(C)O [AZITHROMYCIN] | 2 µg/mL (≈ 2.67 µM) | 4 µg/mL (≈ 5.34 µM) | 2 µg/mL (≈ 2.67 µM) | 2 µg/mL (≈ 2.67 µM) | 2 µg/mL (≈ 2.67 µM) | 4 µg/mL (≈ 5.34 µM) | 1 µg/mL (≈ 1.34 µM) | 2 µg/mL (≈ 2.67 µM) | 2 µg/mL (≈ 2.67 µM) |  |  |  |  |  |  |  |  |  |  | 
C=CC1=C(C(=O)O)N2C(=O)[C@@H](NC(=O)/C(=N\O)c3csc(N)n3)[C@H]2SC1 [CEFDINIR] | 0.25 µg/mL (≈ 0.632 µM) | 0.5 µg/mL (≈ 1.26 µM) | 0.5 µg/mL (≈ 1.26 µM) | 2 µg/mL (≈ 5.06 µM) | 8 µg/mL (≈ 20.2 µM) | 32 µg/mL (≈ 80.9 µM) | 0.25 µg/mL (≈ 0.632 µM) | 1 µg/mL (≈ 2.53 µM) | 8 µg/mL (≈ 20.2 µM) | 0.5 µg/mL (≈ 1.26 µM) |  |  |  |  |  |  |  |  |  | 
CO/N=C(\C(=O)N[C@@H]1C(=O)N2C(C(=O)O)=C(COC(C)=O)CS[C@H]12)c1csc(N)n1 [CEFOTAXIME] | 0.016 µg/mL (≈ 0.0351 µM) | 0.031 µg/mL (≈ 0.0681 µM) | 0.031 µg/mL (≈ 0.0681 µM) | 0.12 µg/mL (≈ 0.263 µM) | 0.5 µg/mL (≈ 1.1 µM) | 1 µg/mL (≈ 2.2 µM) | 0.008 µg/mL (≈ 0.0176 µM) | 0.031 µg/mL (≈ 0.0681 µM) | 0.25 µg/mL (≈ 0.549 µM) |  |  |  |  |  |  |  |  |  |  | 
CC[C@H]1OC(=O)[C@H](C)[C@@H](O[C@H]2C[C@@](C)(OC)[C@@H](O)[C@H](C)O2)[C@H](C)[C@@H](O[C@@H]2O[C@H](C)C[C@H](N(C)C)[C@H]2O)[C@](C)(OC)C[C@@H](C)C(=O)[C@H](C)[C@@H](O)[C@]1(C)O [CLARITHROMYCIN] | 8 µg/mL (≈ 10.7 µM) | 16 µg/mL (≈ 21.4 µM) | 8 µg/mL (≈ 10.7 µM) | 16 µg/mL (≈ 21.4 µM) | 8 µg/mL (≈ 10.7 µM) | 16 µg/mL (≈ 21.4 µM) | 8 µg/mL (≈ 10.7 µM) | 8 µg/mL (≈ 10.7 µM) | 8 µg/mL (≈ 10.7 µM) |  |  |  |  |  |  |  |  |  |  | 
C[C@@H](O)[C@H]1C(=O)N2C(C(=O)O)=C(S[C@@H]3CN[C@H](C(=O)N(C)C)C3)[C@H](C)[C@H]12 [MEROPENEM] | 0.063 µg/mL (≈ 0.164 µM) | 0.12 µg/mL (≈ 0.313 µM) | 0.12 µg/mL (≈ 0.313 µM) | 0.25 µg/mL (≈ 0.652 µM) | 0.25 µg/mL (≈ 0.652 µM) | 0.5 µg/mL (≈ 1.3 µM) | 0.031 µg/mL (≈ 0.0808 µM) | 0.063 µg/mL (≈ 0.164 µM) | 0.063 µg/mL (≈ 0.164 µM) |  |  |  |  |  |  |  |  |  |  | 
C[C@@H](O)[C@H]1C(=O)N2C(C(=O)O)=C(SC3CN(C4=NCCS4)C3)[C@H](C)[C@H]12 [TEBIPENEM] | 0.063 µg/mL (≈ 0.164 µM) | 0.12 µg/mL (≈ 0.313 µM) | 0.25 µg/mL (≈ 0.652 µM) | 0.5 µg/mL (≈ 1.3 µM) | 0.25 µg/mL (≈ 0.652 µM) | 1 µg/mL (≈ 2.61 µM) | 0.063 µg/mL (≈ 0.164 µM) | 0.12 µg/mL (≈ 0.313 µM) | 0.25 µg/mL (≈ 0.652 µM) |  | 3 | 3 | 3 | 3 | 3 | 3 | 3 | 3 | 3 | 3
